From PubChem
MrgX1 allo act: human MrgX1 positive allosteric modulation, primary screen; MrgX1-HEK293, Fluo-4 calcium flux, FDSS; stronger effect = higher value; actives 0.63% (n = 310,000); AID 588675; B-score at 10 µM; Q96LB2;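 active = plate-corrected calcium response at least 3 library SD above typical, normal starting fluorescence, not activating the receptor alone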;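 also: compound read alongside a low EC10 to EC30 dose of BAM8-22 agonist; peak minus trough fluorescence over baseline measured at the second addition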
Target sequence (Q96LB2 whole entry, looked up): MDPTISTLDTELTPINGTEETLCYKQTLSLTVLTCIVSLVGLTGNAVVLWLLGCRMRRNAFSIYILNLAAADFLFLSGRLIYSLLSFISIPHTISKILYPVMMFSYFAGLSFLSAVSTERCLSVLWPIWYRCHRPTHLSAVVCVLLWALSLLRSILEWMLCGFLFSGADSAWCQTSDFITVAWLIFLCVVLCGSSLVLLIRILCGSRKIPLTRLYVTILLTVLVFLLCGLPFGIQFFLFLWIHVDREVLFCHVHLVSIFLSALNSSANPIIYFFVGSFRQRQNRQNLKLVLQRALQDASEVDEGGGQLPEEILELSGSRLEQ
MrgX1 agonist: activates human MrgX1 receptor signaling | MrgX1-HEK293 cells, Fluo-4 calcium fluorescence, agonist mode; stronger effect = higher value | B-score at 10 µM | actives 0.44% (n = 310,000) | AID 588627;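 active = calcium response B-score plate-corrected fluorescence ratio at least 3 library SD, with starting fluorescence B-score inside 5 SD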
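Test system: HEK293 cells stably expressing human MrgX1 receptor; Input: fifteen thousand cells per well; Dosing: compound delivered in addition one of three; Schedule: overnight seeding, then 1 h dark dye loading; Technique: Fluo-4 NW calcium fluorescence; Measure: B-scored fluorescence response ratio; Controls: positive and negative controls per plate.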
RGS4 pot: potentiators or activators of RGS4; HEK293 M3R/inducible RGS4, carbachol calcium flux Fluo4; stronger effect = lower value; B-score at 10 µM; actives 0.92% (n = 310,000);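 active = B-score of the integrated calcium signal more than 4 SD below the library mean, with starting fluorescence not abnormally high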;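 also: negative B-score means reduced calcium response which marks RGS4 activation or potentiation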
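test system = M3R-expressing HEK293 line, RGS4 induced by doxycycline | probe or stimulus = carbachol at ECmax as muscarinic agonist stimulus | timing = dye loading 30 min 37 °C, buffer rest 30 min RT | signal = calcium dye Fluo4 fluorescence | evaluation = B score from integrated fluorescence ratio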
MrgX1 antag: antagonists of human MrgX1 receptor. Q96LB2. MRGX1-HEK293 calcium flux, Fluo-4, BAM8-22 antagonism; stronger effect = lower value. B-score at 10 µM. actives 1.3% (n = 310,000). AID 588676;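 active = calcium-response B-score plate-corrected more than 3 library SD below zero, starting fluorescence within 5 deviations, no agonist response on first addition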;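 also: peak minus trough fluorescence over baseline after final BAM8-22 challenge near maximal dose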
RGS4 inh: human RGS4 inhibition; actives 0.45% (n = 310,000); B-score at 10 µM; HEK293 M3R/RGS4 inducible, Fluo-4 calcium flux; stronger effect = higher value; triggered by carbachol at its EC20;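 active = B-score, a plate-corrected calcium signal, over three deviations above library mean, with baseline fluorescence within five deviations of library mean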;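 also: RGS4 expression induced by doxycycline in cells with stable M3 receptor; B-score is computed from the integrated fluorescence ratio over baseline after carbachol; higher B-score means a larger calcium signal and so more RGS4 inhibition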
RGS4 activ val: confirmation of RGS4 activators. inhibition, % at 10 µM. HEK293 M3R/RGS4 inducible, carbachol calcium flux Fluo4. shares compounds with RGS4 pot. actives 89% (n = 1,100);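 active = inhibition above 3 SD of the buffer control wells, cut at about 41% in these data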;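 also: signal is the integrated peak-minus-minimum Fluo4 fluorescence over baseline ratio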
M3R Ca counter: RGS4 activator counter-screen hit in non-induced cells; AID 602283; shares compounds with RGS4 pot; inhibition, % at 10 µM; actives 82% (n = 1,100); HEK293 M3R non-induced RGS4, Fluo4 calcium flux; after carbachol challenge at its EC90;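 active = inhibition exceeding 3 SD of buffer-only control wells, cut at about 26% in these data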;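 also: percent drop in integrated peak-minus-baseline over baseline Fluo4 ratio after carbachol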
The depositor's hits bear a star. Rows were chosen to be rich in hits. Some 3.5% of all compounds tested hit in one or more screens of this group.

Screening COC(=O)C(NC(=O)COc1ccccc1)(Nc1nc2c(s1)CCCC2)C(F)(F)F (stereo not drawn) returned MrgX1 allo act inactive, MrgX1 agonist inactive, RGS4 pot -12*, MrgX1 antag inactive, RGS4 inh inactive, RGS4 activ val 80.5* and M3R Ca counter 32.8*.
For O=C(Nc1ccc(N2CCN(C(=O)c3ccco3)CC2)c(Cl)c1)c1cc2ccccc2o1 the results were MrgX1 allo act inactive, MrgX1 agonist inactive, RGS4 pot -8.68*, MrgX1 antag inactive, RGS4 inh inactive, RGS4 activ val 93.0* and M3R Ca counter 64.3*.
CCN(CC(=O)Nc1ccc2c(c1)OCCO2)C(=O)C1CC(=O)N(c2ccc(OC)cc2OC)C1 (stereo not drawn) was read as MrgX1 allo act inactive, MrgX1 agonist inactive, RGS4 pot inactive, MrgX1 antag inactive and RGS4 inh inactive.
For N#Cc1ccccc1Cn1cc(/C=N/Nc2ccc([N+](=O)[O-])cn2)c2ccccc21 the results were MrgX1 allo act inactive, MrgX1 agonist inactive, RGS4 pot -10.9*, MrgX1 antag -6.2*, RGS4 inh inactive, RGS4 activ val 78.0* and M3R Ca counter 83.8*.
CC(C)Oc1cccc(C(=O)NC(=S)Nc2ccc(N3CCN(C)CC3)cc2)c1 was read as MrgX1 allo act inactive, MrgX1 agonist inactive, RGS4 pot -10.5*, MrgX1 antag inactive, RGS4 inh inactive, RGS4 activ val 92.0* and M3R Ca counter 92.8*.
`CC(C)CSC1=NSC2=NC(=O)/C(=C\c3cccs3)C(=N)N12` gave MrgX1 allo act inactive, MrgX1 agonist inactive, RGS4 pot inactive, MrgX1 antag inactive and RGS4 inh inactive.
CSc1ccc(S(=O)(=O)N2CCN(Cc3ccc4c(c3)OCO4)CC2)cc1 was read as MrgX1 allo act inactive, MrgX1 agonist inactive, RGS4 pot -9.9*, MrgX1 antag inactive, RGS4 inh inactive, RGS4 activ val 92.5* and M3R Ca counter 91.3*.
For c1ccc(CC2CCN(C3=Nc4cccc5cccc3c45)CC2)cc1 the results were MrgX1 allo act inactive, MrgX1 agonist inactive, RGS4 pot -9.06*, MrgX1 antag -5.74*, RGS4 inh inactive, RGS4 activ val 94.0* and M3R Ca counter 97.8*.
For Cn1cc(Cl)c(C(=O)NC2CCCCCC2)n1 the results were MrgX1 allo act inactive, MrgX1 agonist inactive, RGS4 pot inactive, MrgX1 antag inactive and RGS4 inh inactive.
CC12COC3(C(N)=O)CC1CCC32C (stereo not drawn) was read as MrgX1 allo act inactive, MrgX1 agonist inactive, RGS4 pot inactive, MrgX1 antag inactive and RGS4 inh inactive.
`Cc1sc(NC(=O)c2ccc(F)cc2)c(CN2CCCCCC2)c1C` gave MrgX1 allo act inactive, MrgX1 agonist inactive, RGS4 pot inactive, MrgX1 antag inactive and RGS4 inh inactive.
CC1(C)CC(=O)C(C2=NC3(CCCCC3)Cc3ccccc32)=C(O)C1 was read as MrgX1 allo act inactive, MrgX1 agonist inactive, RGS4 pot inactive, MrgX1 antag inactive and RGS4 inh inactive.
For O=C(c1ccc(-c2ccccc2)cc1)C1CCCN(Cc2ccncc2)C1 (stereo not drawn) the results were MrgX1 allo act inactive, MrgX1 agonist inactive, RGS4 pot inactive, MrgX1 antag inactive and RGS4 inh inactive.
O=C(O)c1ccc2nc3c(nc2c1)-c1ccccc1C3=O was read as MrgX1 allo act inactive, MrgX1 agonist inactive, RGS4 pot -11.4*, MrgX1 antag inactive, RGS4 inh inactive, RGS4 activ val 0.0 and M3R Ca counter 0.0.
`COc1cc(/C=N/NC(=O)c2ccccn2)ccc1OC(=O)c1ccc(Br)cc1` gave MrgX1 allo act inactive, MrgX1 agonist inactive, RGS4 pot inactive, MrgX1 antag inactive and RGS4 inh inactive.
